Structures are written as SMILES. In all, about 2,100 compounds went through this assay and about 75 (4%) were called active.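 How the source made its calls: active means calcium fluorescence trace judged by eye to show a response, as agonist, enhancer of the glutamate response, or inhibitor; inactive means trace judged by eye to show no response.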 For the sample, actives were picked, then their nearest neighbours and some compounds at random.

Sequence of Metabotropic glutamate receptor 8 (Rattus norvegicus) (P70579 whole entry, looked up): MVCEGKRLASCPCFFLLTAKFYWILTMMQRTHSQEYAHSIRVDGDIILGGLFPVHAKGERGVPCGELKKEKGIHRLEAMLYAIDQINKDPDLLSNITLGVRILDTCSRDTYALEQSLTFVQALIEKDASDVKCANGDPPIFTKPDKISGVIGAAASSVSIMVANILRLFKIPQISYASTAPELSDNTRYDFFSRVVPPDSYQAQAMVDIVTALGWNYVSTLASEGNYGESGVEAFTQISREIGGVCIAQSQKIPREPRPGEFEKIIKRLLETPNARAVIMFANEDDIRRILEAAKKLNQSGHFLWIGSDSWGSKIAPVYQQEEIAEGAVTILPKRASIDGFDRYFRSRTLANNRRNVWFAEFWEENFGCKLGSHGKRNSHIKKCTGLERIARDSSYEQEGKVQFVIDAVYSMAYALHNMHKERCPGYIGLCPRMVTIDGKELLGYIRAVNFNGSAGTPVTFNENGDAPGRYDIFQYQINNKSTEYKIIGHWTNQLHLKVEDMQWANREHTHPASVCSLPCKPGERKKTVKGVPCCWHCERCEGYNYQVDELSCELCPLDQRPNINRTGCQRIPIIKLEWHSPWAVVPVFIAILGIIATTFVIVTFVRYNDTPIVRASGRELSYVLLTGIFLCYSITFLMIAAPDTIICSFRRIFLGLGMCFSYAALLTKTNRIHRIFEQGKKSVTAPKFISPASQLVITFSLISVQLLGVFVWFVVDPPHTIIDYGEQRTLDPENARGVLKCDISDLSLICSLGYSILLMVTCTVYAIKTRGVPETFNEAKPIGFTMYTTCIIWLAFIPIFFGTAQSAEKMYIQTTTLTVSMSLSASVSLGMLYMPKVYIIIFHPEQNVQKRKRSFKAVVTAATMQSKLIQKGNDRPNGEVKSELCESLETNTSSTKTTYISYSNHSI

This experiment concerns the target Metabotropic glutamate receptor 8 (Rattus norvegicus) (UniProt P70579). Kind of experiment: mGlu8-mediated intracellular calcium response modulators – cell-based, HEK293 rmGlu8, Gqi9 chimera, Fluo-4 calcium, counter-screen for GIRK activator project, confirmation (AID 623869). To be noted: HEK293 rmGlu8/Gqi9 calcium flux, Fluo-4 fluorescence; glutamate at EC20 added after compound. In outline:
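Material: rat mGlu8 HEK-293 cells with transient Gqi9. Medium: HEPES-buffered HBSS, pH 7.4. Compound: one dose, 20 µM addition solution, 0.2% DMSO. Schedule: compound 4 min before glutamate, then 2 min recording. Technique: Fluo-4 calcium fluorescence sampled at 1 Hz.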
In general terms: Calcium flux is commonly read through the fluorescence of an indicator in the cells.
Turning to `CCOc1ccc2nc(/N=C/c3c(C)[nH]n(-c4ccc(C)cc4)c3=O)sc2c1`, the outcome was “inactive; 0”.

On to `Cc1ccccc1C(=O)NNC(=S)NC(=O)c1ccccc1`, for which the outcome was “active; 1”.

On to `Cc1cccc(C(=O)NC(=S)NNC(=O)c2ccccc2Cl)c1`, for which the outcome was “active; 1”.

As to `CC(C)NC(=S)NC(=O)c1ccc(Cl)cc1Cl`, the outcome is “inactive; 0”.

On to `FC(F)(F)Oc1ccc(NC(=S)NCc2ccccc2)cc1`, for which the outcome was “inactive; 4”.

On to `CC(C)C1Cc2c(sc3[nH]c(=S)n(Cc4ccccc4)c(=O)c23)CO1` (centres undefined), for which the outcome was “inactive; 0”.

Consider `Cc1cccc(C)c1NC(=S)NC(=O)CCc1ccccc1`, for which the outcome was “inactive; 0”.

As for `O=C(c1cc(-c2ccccc2)on1)N1CCCC1`, the outcome is “inactive; 0”.

`CCC(=O)N1CCN(c2ccccc2NC(=O)COc2cccc(C)c2)CC1`: the outcome is “inactive; 0”.

For the compound `CC(C)COn1c(=S)[nH]c2ccccc2c1=O`, the outcome is “inactive; 0”.

As for `S=C(Nc1ccc(Cl)cc1)c1nc2ccccc2[nH]1`, the outcome is “inactive; 0”.

On to `CC(=O)c1c(C)[nH]c(C(=O)CSc2ncnc3sc(-c4ccccc4)cc23)c1C`, for which the outcome is “inactive; 0”.

For the compound `COc1ccc(-c2nnc(CSc3nc4ccccc4c(=O)n3C)o2)cc1OC`, the outcome was “active; 2”.

Take `FC(F)(F)c1cccc(NC(=S)NCc2ccccc2)c1`: the outcome was “inactive; 4”.

As to `CCCN(CC1CC1)C(=S)Nc1ccc(Oc2ccccc2)cc1`, the outcome is “inactive; 0”.

Take `Cc1ccc2c(Cl)cc(Cl)c(OCC(=O)NCc3ccco3)c2n1`: the outcome is “inactive; 0”.

Take `COC(=O)c1ccccc1NC(=O)Nc1cnccn1`: the outcome is “inactive; 0”.

`O=C1NC(=S)/C(=C\c2ccc(-c3ccccc3Cl)o2)S1`: the outcome was “inactive; 3”.

As for `CCC(=O)n1nc(-c2cccnc2)nc1NCc1ccc(OC)cc1`, the outcome is “inactive; 0”.

Take `Cc1onc(-c2ccccc2)c1C(=O)NC(=S)Nc1sc2c(c1C#N)CCCC2`: the outcome was “inactive; 0”.

Consider `Oc1c(C=NCc2ccncc2)sc2ccccc12`, for which the outcome was “active; 2”.

Turning to `Cc1ccc2nc(-c3ccc(O)cc3)c(Nc3ccc4c(c3)OCCO4)n2c1`, the outcome was “inactive; -1”.

Regarding `CCc1ccc2c(c1)c(N=NC1=NC(=O)CS1)c(O)n2C`, the outcome is “inactive; 0”.

Take `O=C1NC(=S)SC1=C1CCCCCC1`: the outcome was “inactive; 0”.

As to `Cc1ccccc1NC(=S)NNC(=O)c1csc2c1CCC(C)C2` (centres undefined), the outcome is “inactive; 0”.

As for `Cc1cccc(N2C(=O)CS/C2=N\NC(=O)c2ccc(Cl)cc2)c1C`, the outcome is “active; 2”.

As for `O=C(Nc1nnc(-c2ccc3c(c2)CCCC3)o1)c1ccccc1`, the outcome is “inactive; 4”.

On to `O=C(Nc1nnc(-c2ccc(Cl)cc2)o1)c1nc2ccccc2s1`, for which the outcome was “inactive; 0”.

As to `COC(=O)c1ccc(NC(=S)NC(=O)c2c(Cl)cnn2C)cc1`, the outcome is “inactive; 0”.

In the case of `Cc1ccc(NC(=O)CSC(N)=O)cc1Cl`, the outcome was “inactive; 0”.

As for `CCOC(=O)c1c(NC(=O)CSc2nnc(-c3ccncc3)n2Cc2ccco2)sc(C(C)=O)c1C`, the outcome was “inactive; 0”.

On to `CSc1nc(N2CCOCC2)c2c(c1C#N)CC(C)(C)OC2`, for which the outcome was “inactive; 0”.

Regarding `S=c1nc(-c2ccc(Br)cc2)oc2c1CCCC2`, the outcome was “inactive; 0”.

For the compound `CCc1ccc(NC(=S)NNC(=O)c2ccccc2OC(F)F)cc1`, the outcome is “inactive; 0”.

As for `O=c1c2cc(Cl)ccc2[nH]c(=S)n1Cc1ccco1`, the outcome is “inactive; 0”.

`CCCCOC(=S)NC(=O)c1sc2ccccc2c1Cl`: the outcome was “inactive; 0”.

For the compound `c1ccc(Cc2nnc(-c3ccccc3)o2)cc1`, the outcome is “active; -1”.

Regarding `Cc1ccc(C)c(NC(=S)NNC(=O)c2csc3c2CCC(C)C3)c1` (centres undefined), the outcome is “inactive; 0”.

For the compound `C=CCNC(=S)Nc1nc2c(cc1C(=O)OCC)CCCC2`, the outcome is “active; 2”.

Consider `Cc1ccc(C(=O)Nc2nc(-c3ccccc3)c(-c3ccccc3)o2)cc1`, for which the outcome was “inactive; 0”.

As to `COC(=O)c1ccccc1NC(=S)NC(=O)c1ccccc1`, the outcome is “inactive; 0”.

For the compound `S=c1[nH]nc(-c2cc3c(s2)-c2ccccc2CC3)o1`, the outcome is “active; -1”.

On to `COC(=O)c1ccc(CSc2nnc(Nc3ccccc3OC)s2)o1`, for which the outcome is “inactive; 0”.

Regarding `C=CCCCCCCCCc1nc(=S)[nH][nH]1`, the outcome was “inactive; 0”.

Turning to `COc1cc(/C=C2/SC(=S)NC2=O)ccc1OS(=O)(=O)c1ccc(C)cc1`, the outcome is “inactive; 0”.

For the compound `Cc1ccc(N=C2CCCN2Cc2ccccc2)c(C#N)c1`, the outcome was “inactive; 0”.

`Cc1onc(-c2ccccc2)c1C(=O)NNC(=S)NC(=O)c1ccc(Br)cc1`: the outcome was “active; 1”.

Turning to `COc1ccc2nc(/N=C/c3c(C)[nH]n(-c4ccc(C)cc4)c3=O)sc2c1`, the outcome is “inactive; 0”.

For the compound `C=CCn1c(=S)[nH]c2ccc(Br)cc2c1=O`, the outcome was “inactive; 0”.

Take `N#C/C(=C/C=C/c1ccccc1)C(=O)Nc1ccccc1`: the outcome is “inactive; 0”.

In the case of `O=C(c1cc2nc(-c3ccccc3)cc(-c3ccccc3)n2n1)N1CCN(C(=O)c2ccco2)CC1`, the outcome is “inactive; 0”.

Regarding `O=C(NC(=S)N(CCCCO)C1CCCCC1)c1sc2ccccc2c1Cl`, the outcome is “inactive; 0”.

Regarding `O=c1c2ccccc2[nH]c(=S)n1CCN1CCN(Cc2ccccc2)CC1`, the outcome was “inactive; 0”.

With `C/C(=N\NC(=O)c1ccc(Cl)cc1)c1ccc(Br)s1`, the outcome was “inactive; 0”.

For the compound `C=CCn1c(O)c(N=NC(=O)OC(C)(C)C)c2ccccc21`, the outcome was “inactive; 0”.

Take `Cc1ccccc1C(=O)Nc1nc(=S)ss1`: the outcome is “active; 1”.

On to `O=C(COc1ccccc1)NNC(=S)NC(=O)c1ccc(Cl)cc1Cl`, for which the outcome was “active; 1”.

For the compound `O=C(NN=c1c(=O)c2ccccc2c1=O)c1ccccc1`, the outcome was “inactive; 0”.

Take `O=C(NC(=S)N1CCN(Cc2ccccc2)CC1)c1ccccc1`: the outcome was “inactive; 0”.

In the case of `FC(F)(F)c1cnc(NNC(=S)Nc2ccccc2Cl)c(Cl)c1`, the outcome is “active; 1”.

In the case of `CCc1c(C)c(C#N)c2nc3ccccc3n2c1NCc1ccco1`, the outcome is “inactive; 0”.

On to `COCCNC(=O)CCCCCn1c(=S)[nH]c2ccccc2c1=O`, for which the outcome is “inactive; 0”.

In the case of `CCC(C)n1c(=S)[nH]c2c(sc3ccc([N+](=O)[O-])cc32)c1=O` (centres undefined), the outcome was “inactive; 4”.

`FC(F)(F)c1cnc(NNC(=S)Nc2ccc(Cl)cc2)c(Cl)c1`: the outcome was “inactive; 4”.

With `O=C(NC(=S)N1CCN(Cc2ccc3c(c2)OCO3)CC1)c1cccc(Br)c1`, the outcome was “inactive; 0”.

Consider `O=C(Nc1nncs1)c1ccccc1NS(=O)(=O)c1cccs1`, for which the outcome is “inactive; 0”.

For `CC(Oc1ccc(Cl)cc1)C(=O)NNC(=S)NC(=O)c1ccco1` (centres undefined), the outcome is “active; 1”.

For the compound `O=C(NNC(=S)Nc1cccc2ccccc12)c1cccc(Br)c1`, the outcome is “inactive; 0”.

As to `c1cc2c(cc1C1=Nn3c(nnc3C3CCCCC3)SC1)OCO2`, the outcome was “inactive; 0”.

With `CC(Nc1ccc(Br)cn1)c1cc(Cl)ccc1O` (centres undefined), the outcome was “inactive; 0”.

For `CC(C)(C)C(=O)NC(=S)NNC(=O)c1sc2ccccc2c1Cl`, the outcome is “active; 1”.

`Cc1ccnc(NC(=S)NC(=O)c2cccs2)c1`: the outcome is “inactive; 0”.

Consider `O=C(COc1ccccc1)NC(=S)N1CCc2ccccc21`, for which the outcome was “inactive; 0”.

`CC(=O)c1cccc(NC(=S)NC(=O)c2cccc(C)c2)c1`: the outcome was “inactive; 0”.

With `COC(=O)CSc1nc2ncccc2[nH]1`, the outcome is “inactive; 0”.

For the compound `Cc1oc(-c2ccccc2)nc1CS(=O)CC(=O)O` (centres undefined), the outcome was “inactive; 0”.

As to `CC1(C)Cc2c(sc3[nH]c(=S)n(Cc4ccco4)c(=O)c23)CO1`, the outcome was “inactive; 0”.

As to `CC(c1ccc(Cl)cc1)n1c(-c2ccc3ccccc3n2)n[nH]c1=S` (centres undefined), the outcome is “inactive; 0”.

As to `COc1ccc(/C=C2\SC(=O)NC2=S)cc1OC`, the outcome was “active; 2”.

Turning to `CCSc1ccccc1C(=O)Nc1cccnc1`, the outcome was “inactive; 0”.

On to `O=C(NCc1ccccc1)c1ccc2c(=O)n(CCCN3CCCC3=O)c(=S)[nH]c2c1`, for which the outcome was “active; -1”.

Turning to `COc1cc(/C=C2\S/C(=N/S(=O)(=O)c3ccc(C)cc3)NC2=O)c([N+](=O)[O-])cc1OC`, the outcome was “active; 2”.

`CCOc1ccc(-c2nc(-c3cccnc3)no2)cc1OCC`: the outcome was “active; 2”.

With `COc1ccccc1C(=O)NC(=S)NNC(=O)c1sc2ccccc2c1Cl`, the outcome is “inactive; 3”.

Turning to `Cc1cccc(N=C2NC(=O)/C(=C/C=C/c3ccco3)S2)c1C`, the outcome was “inactive; 0”.

In the case of `O=c1c2ccccc2nc(-c2cccc(Cl)c2)n1O`, the outcome is “inactive; 0”.

As to `COc1ccc(CN(CCC#N)C(=S)NC(=O)c2ccccc2)cc1`, the outcome is “inactive; 0”.

For the compound `CCC1CCCCN1C(=S)NC(=O)c1ccc([N+](=O)[O-])cc1` (centres undefined), the outcome was “inactive; 0”.

In the case of `O=C(NC(=S)N1CCc2ccccc21)c1ccccc1Br`, the outcome is “inactive; 0”.

Take `COc1ccccc1C(=O)N1c2ccccc2Sc2ccccc21`: the outcome was “inactive; 0”.

For `CCCc1cc(-c2n[nH]c(=S)n2CC(C)C)cs1`, the outcome was “inactive; 0”.

`CCc1cc2cccc(C)c2nc1SCC(=O)c1ccc(NC(C)=O)cc1`: the outcome was “inactive; 0”.

Turning to `O=C(NC(=S)Nc1ccccc1N1CCOCC1)c1ccco1`, the outcome is “inactive; 0”.

For the compound `Cc1cc([N+](=O)[O-])ccc1-c1ccc(C2Nc3ccccc3C(=O)N2O)o1` (centres undefined), the outcome is “active; 2”.

Consider `O=C(c1ccco1)N1CCN(c2ncnc3scc(-c4cccs4)c23)CC1`, for which the outcome is “active; 2”.

Take `FC(F)(F)c1cccc(N2CCN(C(=S)NC3CCCCC3)CC2)c1`: the outcome is “inactive; 0”.

On to `Cc1ccc(C(=O)NNC(=S)NC(=O)c2ccc(Cl)cc2)cc1`, for which the outcome was “inactive; 4”.

`CNC(=S)N/N=C1\C(=O)c2cccc3cccc1c23`: the outcome is “inactive; 0”.

Turning to `COC(=O)C1=NN(C(=O)c2ccc(C)cc2)C(O)(c2ccc(Cl)cc2)C1` (centres undefined), the outcome is “inactive; 4”.

With `CCOc1ccc(-c2nc(-c3ccc(OC)c(OC)c3)no2)cc1OCC`, the outcome was “inactive; 0”.

As to `CCCCOC(=O)c1ccc(NC(=S)NC(=O)c2c(Cl)cnn2CC)cc1`, the outcome was “inactive; 0”.

For `CCNC(=S)Nc1scc(-c2ccccc2)c1C(=O)OCC`, the outcome was “inactive; 0”.

For the compound `Cc1ccc(NC(=S)c2nc3ccccc3[nH]2)c(C)c1`, the outcome was “inactive; 0”.

`CC(=O)c1cccc(NC(=S)NC(=O)c2cccc(Cl)c2)c1`: the outcome is “inactive; 0”.

As to `O=C(c1ccco1)N1CCN(C(=O)c2cnn3c2NC(c2cccs2)CC3C(F)(F)F)CC1` (centres undefined), the outcome is “inactive; 0”.

As for `O=C(NC(=S)Nc1ccccc1)c1cc(-c2ccccc2)nc2ccccc12`, the outcome is “inactive; 0”.

Consider `O=C(NC(NC(=S)Nc1ccc(Cl)cc1Cl)C(Cl)(Cl)Cl)c1cccc([N+](=O)[O-])c1` (centres undefined), for which the outcome was “inactive; 4”.

`O=C(NC(=S)N1CCCc2ccccc21)c1ccc([N+](=O)[O-])cc1`: the outcome is “inactive; 0”.

As for `Cc1nc(SC2CCOC2=O)c2c(C)c(C)sc2n1` (centres undefined), the outcome is “inactive; 0”.
